Assay results: the RNAGym collection of RNA variant scans (doi:10.1126/science.aae0568)
This sample holds only a part of the variants without activity.

B1: tRNA (parent)
chain: GUUCCGUUGGCGUAAUGGUAACGCGUCUCCCUCCUAAGGAGAAGACUGCGGGUUCGAGUCCCGUACGGAACG

Variants of: B1
Test: yeast fitness relative to wild type (ratio to wild type); higher = fitter; tRNA-Arg(CCU), competitive growth, 37 C, YPD
How it was run: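 The tRNA-Arg(CCU) gene variants were made by chemical synthesis with a 3% per-site mutation rate at 69 sites and inserted at the native genomic locus of Saccharomyces cerevisiae. After pooling, the strains were competed in YPD at 37°C for 24 hours in six parallel replicates. Gene amplicons from the start population and each end population were read by 100-nucleotide paired-end sequencing, and Darwinian fitness relative to wild type was taken from genotype frequency changes. Genotypes needed ≥ 100 starting reads, and estimates < 0.5 were set to 0.5.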

Row | Variant | yeast fitness
1 | GUUCAGUCGGCGUAAUGGUAGCGCGUCUCCCUCCUAAGGAGAAGACUGCGGGUUCGAGUCCCGUACGGAACG | 0.53
2 | GUUCAGUUGGCGUAAUGGUAACGCGUCUCCCUCCUAAGGAGAAGACUCCGGGUUCGAGUCCCGUACGGAACG | 0.953
3 | GUUCAGCUGGCGUAAUGGUAACGCGUCUCCCUCCUGAGGAGAAGACUGCGGGUUCGAGUCCCGUACGGAACG | ≤ 0.5
4 | GUUCAGCUGGCGUAAUGGUAACGCGUCUCCCUCCUAAGGAGAAGACUGCGGGUUCGAGUCCCGUCCGGAACG | ≤ 0.5
5 | GUUCAGUUGGCGAAAUGGUAACGCGUGUCCCUCCUAGGGAGAAGACUGCGGGUUCGAGUCCCGUACGGAACG | ≤ 0.5
6 | GUUCAGUCGGCGUAAUGGUAACGCGUCUCGGUCCUAAGGAGAAGACUGCGGGUUCGAGUCCCGUCCGGAACG | ≤ 0.5
7 | GUUCAGUUGGCGUAAUGGUAACGCGUCUCCCUCCUAAGGAGAAGACUGCGGGUUCGAGUCCCGUACUGAACG | 0.865
8 | GUUCAGAUGGCGUAAUGGUAGCGCGUCUCCCUCCUAAGGAGAAGACUGCGGGUUCGAGUCCCGUACCGAACG | 0.541
9 | GUUCAGCUGGCGUAAUGGUAACGCGUCUCCCACCUAAGGAGAAGACUGCGGCUUUGAGUCCCGUAUGGAACG | ≤ 0.5
10 | GUUCAGUUGGCGAAAUGGUAACGCGUCUCCCUCCUAAGGAGAAGCCUGCGGGUUCGAGUCCCGUACGGAACG | 0.576
11 | GUUCAGUUGGCGAAAUGGUGACGCGUCUCCCUCCUAAGGAGCAGACUGCGGGUUCGAGCCCCGUACGGAACG | ≤ 0.5
12 | GUUCAGUCGGCGCAAUGAUAACGCGUCUCCGUCCUAAGGAGAAGAUUGCGGGUUCGAGUCCCGUACGGAACG | ≤ 0.5
13 | GUUCAGUUGGCGUAAUGGUAACGCGUCUCCCUCCUAAGGAGAAGACUGCGAGUUCGAGUCCCGUACGGAACG | 0.71
14 | GUUCAGGUGGCGUCAGGGUAACGCGUCUCCCUCCUAAGGAGAGGACUGCGGGCUCGAGUCCGGUACGGAACG | ≤ 0.5
15 | GUUCAGUUGGCGUAAUGGUAACGCGUCUCCCUCCUAAGGAGAAGACUGCGGAUUCGAGUCCCGUACGGAACG | 0.641
16 | GUUCAGUUGGCGUAAUGGUAACGCGUCUCCCUCCUAAGGAGAAGACUGCGGCUUCGAGUCCCGUACGGAACG | 0.567
17 | GUUCAGUUGGCGAAAUGGUAACGCGUCUCUCUCCUAAGGAGAAGCCUGCGGGUUCGAGUCCCGUACGGAACG | ≤ 0.5
18 | GUUCAGUUGGCGUAAUGGUAACGCGUCUCCCUCCUAAGGAGAAGACUGCGAGUUCGAGUCACGUACGGAACG | ≤ 0.5
19 | GUUCAGAUGGCGUAAUGGUAGCGCGUCUCCCUCCUAAGGAGAAGACUGCGGGUUCGAGUCGCGUAGGGAACG | ≤ 0.5

Row | Variant | yeast fitness
20 | GUUCAGUUGGCGUAAUGGUAACGCGUCUCCCUCCUAAGGAGAAGACUGCGGGUUCGAGUCCCUUACGGAACG | 0.722
21 | GUUCAGUUGGCGUAAUGGUAACGCGUCUCCCUCCUAAGGAGAAGACUGCGGGUUCGAGUCCCAUACGGAACG | 0.683
22 | GUUCAGUUGGCGUAAUGGUAACGCGUCUCCCUCCUAAGGAGAAGACUGCCGGUUCGAGUCCCGUACGGAACG | 0.626
23 | GUUCAGAUGGCGUAAUGGUAACGCGUCUCCCUCCUAAGAAGAAGACUGCGGGUUCGAGUUCAGUACGGAACG | ≤ 0.5
24 | GUUCAGUCGACGUAAUGGUAGCGCGUCUCCCUCCUAAGGAGAAGCCUGCGGGUUCCAGUCCCGUACGGAACG | ≤ 0.5
25 | GUUCAGUCGGCGUAAUGGUAACGCGUUUCCCUCCUAAGGGGAAGACUGUGGGUUGGAGUCCCGUACGGAACG | ≤ 0.5
26 | GUUCAGUGGGCGUAAUGGUAACGCGUCUCCCUCCUAUGGAGAAGACUGCGACUUCGAGCCCCGUACGGAACG | 0.639
27 | GUUCAGUCGGCGUAAUGGUAACGCGUCUCCCUCCUAAGGAGAAGACUGCGGGUUCGAGUCCCGUACGGAACG | 0.929
28 | GUUCAGAUGGCGUAAUGGUAACGCGUCUCCCUCCUCACGAGAAGACUGCGGGUUUGAGUCCAGUACGGAACG | ≤ 0.5
29 | GUUCAGUAGGCGUAAUGGUAACGCGUCUCCCUCCUAAGGAGAAGAGUGCGGGUUCGAGUCCCGUACGGAACG | ≤ 0.5
30 | GUUCAGCUGGCGUAAUGGAAACGCGUCUCCCUCCUAACGAGGAGACUGCGGGUUCGAGUCCCGUACGGAACG | ≤ 0.5
31 | GUUCAGUUGGCGUAAUGGUAACGCGUCUCCCUCCUAAGGAGAAGACUCCGGGUUCGGGUCCCGUACGGAACG | 0.557
32 | GUUCAGUUGGCGUAAUGGUAACGCGUCUCCCUCCUAAGGAGAAGACUCCGGGUUCGUGUCCCGUACGGAACG | ≤ 0.5
33 | GUUCAGUUGGCGUAAUGGUAACGCGUCUCCCUCCUAAGGAGAAGACUGCGCGUUCGAGUCCCCUCCGGAACG | ≤ 0.5
34 | GUUCAGUUGGCGUAAUGGUAACGCGUCUCCCUCCUAAGGAGAAGACUCCGCGAUCGAGUCCCGUACGGAACG | ≤ 0.5
35 | GUUCAGAUGGCGUAAUGGUAACGCCUCUCCCUCCUAAGGAGAAGAUUGCGGGUUCGAGUCCCGUACGGAACG | ≤ 0.5
36 | GUUCAGUUGGCGUAAUGGUAACGCGUCUCCCUCCUAAGGAGAAGACUGCGGGUUCGACUCCCGUACGGACCG | 0.644
37 | GUUCAGUUGGCGUAAUGGUAACGCGUCUCCCUCCUAAGGAGAAGACUGCCGGUUCGAGUCCCGCACGGAACG | 0.73
38 | GUUCAGUUGGCGUAAUGGUAACGCGUCUCCCUCCUAAGGAGAAGACUGCGGGUUCGAUUCCCGUACGGAACG | 0.946
